Measurements taken from ChEMBL document CHEMBL4406880, “Design, synthesis, and bioactivity of dihydropyrimidine derivatives as kinesin spindle protein inhibitors” (Bioorg Med Chem, 2019).

Key:
Type in all cases: functional
[1] = system: CCRF-CEM; assay: Growth inhibition of human CCRF-CEM cells assessed as growth percentage at 10 uM incubated for 48 hrs by sulforhodamine B assay relative to control; conditions: read-out: Activity
Outline: (§1)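 NCI-60 one-dose screen: cells in RPMI 1640 with 5% FBS and 2 mM L-glutamine, plated at 5,000–40,000 cells/well and preincubated 24 h at 37 °C, 5% CO2. Compound is added from a DMSO stock to a final 10 µM and incubated 48 h. Cells are TCA-fixed and stained with sulforhodamine B, read at 515 nm. Output is % growth versus untreated control, with a time-zero plate.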

[2] = system: K562; assay: Growth inhibition of human K562 cells assessed as growth percentage at 10 uM incubated for 48 hrs by sulforhodamine B assay relative to control; conditions: K562, 48 h, read-out: Activity
Outline: (§2)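 NCI-60 one-dose screen. Cells in RPMI 1640 with 5% FBS and 2 mM L-glutamine, seeded at 5,000–40,000 cells/well according to doubling time, and preincubated overnight at 37 °C, 5% CO2. A time-zero plate was TCA-fixed at drug addition. Compound from DMSO stock, final 10 µM, 48 h; DMSO vehicle controls. Fixation with TCA, 10% final (16% for suspension cells). SRB stain, Tris solubilization, A515. Result given as % growth versus untreated cells.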

[3] = system: HL-60(TB); assay: Growth inhibition of human HL-60(TB) cells assessed as growth percentage at 10 uM incubated for 48 hrs by sulforhodamine B assay relative to control; conditions: HL-60, 48 h, read-out: Activity
Outline: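 NCI-60 single-dose screen. Cells in RPMI 1640 with 5% FBS and 2 mM L-glutamine are plated at 5,000–40,000 cells/well and preincubated overnight at 37 °C, 5% CO2. Compound is added from a DMSO stock at 10 µM final for 48 h. Cells are TCA-fixed (suspension cells 16% final) and stained with SRB. Absorbance is read at 515 nm, and percentage growth is calculated against untreated controls with a time-zero plate.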

[4] = system: HOP-62; assay: Growth inhibition of human HOP62 cells assessed as growth percentage at 10 uM incubated for 48 hrs by sulforhodamine B assay relative to control; conditions: HOP-62, 48 h, read-out: Activity; outline: as §2
[5] = system: NCI-H226; assay: Growth inhibition of human NCI-H226 cells assessed as growth percentage at 10 uM incubated for 48 hrs by sulforhodamine B assay relative to control; conditions: NCI-H226, 48 h, read-out: Activity; outline: as §2
[6] = system: NCI-H23; assay: Growth inhibition of human NCI-H23 cells assessed as growth percentage at 10 uM incubated for 48 hrs by sulforhodamine B assay relative to control; conditions: NCI-H23, 48 h, read-out: Activity; outline: as §2
[7] = system: NCI-H460; assay: Growth inhibition of human NCI-H460 cells assessed as growth percentage at 10 uM incubated for 48 hrs by sulforhodamine B assay relative to control; conditions: NCI-H460, 48 h, read-out: Activity; outline: as §2
[8] = system: HCC 2998; assay: Growth inhibition of human HCC2998 cells assessed as growth percentage at 10 uM incubated for 48 hrs by sulforhodamine B assay relative to control; conditions: HCC 2998, 48 h, read-out: Activity; outline: as §1
[9] = system: HCT-15; assay: Growth inhibition of human HCT15 cells assessed as growth percentage at 10 uM incubated for 48 hrs by sulforhodamine B assay relative to control; conditions: HCT-15, 48 h, read-out: Activity; outline: as §1
[10] = system: SW-620; assay: Growth inhibition of human SW620 cells assessed as growth percentage at 10 uM incubated for 48 hrs by sulforhodamine B assay relative to control; conditions: SW-620, 48 h, read-out: Activity
Outline: (§3)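 NCI-60 single-dose screen. Cells were grown in RPMI 1640 with 5% FBS and 2 mM L-glutamine and plated at 5,000–40,000 cells/well. After an overnight preincubation at 37 °C in 5% CO2, compound was added at a final 10 µM from a DMSO stock, with DMSO/PBS controls. After 48 h, cells were TCA-fixed and stained with 0.4% SRB, and absorbance was read at 515 nm. Growth is given as a percentage of untreated control.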

[11] = system: SF-268; assay: Growth inhibition of human SF268 cells assessed as growth percentage at 10 uM incubated for 48 hrs by sulforhodamine B assay relative to control; conditions: SF-268, 48 h, read-out: Activity; outline: as §3
[12] = system: SF-539; assay: Growth inhibition of human SF539 cells assessed as growth percentage at 10 uM incubated for 48 hrs by sulforhodamine B assay relative to control; conditions: SF-539, 48 h, read-out: Activity; outline: as §3
[13] = system: Malme-3M; assay: Growth inhibition of human MALME-3M cells assessed as growth percentage at 10 uM incubated for 48 hrs by sulforhodamine B assay relative to control; conditions: read-out: Activity; outline: as §2
[14] = system: SK-MEL-2; assay: Growth inhibition of human SK-MEL-2 cells assessed as growth percentage at 10 uM incubated for 48 hrs by sulforhodamine B assay relative to control; conditions: SK-MEL-2, 48 h, read-out: Activity; outline: as §3
[15] = system: SK-MEL-5; assay: Growth inhibition of human SK-MEL-5 cells assessed as growth percentage at 10 uM incubated for 48 hrs by sulforhodamine B assay relative to control; conditions: SK-MEL-5, 48 h, read-out: Activity; outline: as §3
[16] = system: UACC-62; assay: Growth inhibition of human UACC62 cells assessed as growth percentage at 10 uM incubated for 48 hrs by sulforhodamine B assay relative to control; conditions: UACC-62, 48 h, read-out: Activity; outline: as §3
[17] = system: OVCAR-8; assay: Growth inhibition of human OVCAR8 cells assessed as growth percentage at 10 uM incubated for 48 hrs by sulforhodamine B assay relative to control; conditions: OVCAR-8, 48 h, read-out: Activity; outline: as §3
[18] = system: A498; assay: Growth inhibition of human A498 cells assessed as growth percentage at 10 uM incubated for 48 hrs by sulforhodamine B assay relative to control; conditions: A498, 48 h, read-out: Activity; outline: as §1
[19] = system: ACHN; assay: Growth inhibition of human ACHN cells assessed as growth percentage at 10 uM incubated for 48 hrs by sulforhodamine B assay relative to control; conditions: read-out: Activity; outline: as §1
[20] = system: RXF 393; assay: Growth inhibition of human RXF393 cells assessed as growth percentage at 10 uM incubated for 48 hrs by sulforhodamine B assay relative to control; conditions: RXF 393, 48 h, read-out: Activity; outline: as §3
[21] = system: SN12C; assay: Growth inhibition of human SN12C cells assessed as growth percentage at 10 uM incubated for 48 hrs by sulforhodamine B assay relative to control; conditions: read-out: Activity; outline: as §3
[22] = system: TK-10; assay: Growth inhibition of human TK10 cells assessed as growth percentage at 10 uM incubated for 48 hrs by sulforhodamine B assay relative to control; conditions: TK-10, 48 h, read-out: Activity; outline: as §3
[23] = system: UO-31; assay: Growth inhibition of human UO31 cells assessed as growth percentage at 10 uM incubated for 48 hrs by sulforhodamine B assay relative to control; conditions: UO-31, 48 h, read-out: Activity; outline: as §3
[24] = system: BT-549; assay: Growth inhibition of human BT549 cells assessed as growth percentage at 10 uM incubated for 48 hrs by sulforhodamine B assay relative to control; conditions: BT-549, 48 h, read-out: Activity; outline: as §1

Compound | growth at 10 µM [1] [%] | growth at 10 µM [2] [%] | growth at 10 µM [3] [%] | growth at 10 µM [4] [%] | growth at 10 µM [5] [%] | growth at 10 µM [6] [%] | growth at 10 µM [7] [%] | growth at 10 µM [8] [%] | growth at 10 µM [9] [%] | growth at 10 µM [10] [%] | growth at 10 µM [11] [%] | growth at 10 µM [12] [%] | growth at 10 µM [13] [%] | growth at 10 µM [14] [%] | growth at 10 µM [15] [%] | growth at 10 µM [16] [%] | growth at 10 µM [17] [%] | growth at 10 µM [18] [%] | growth at 10 µM [19] [%] | growth at 10 µM [20] [%] | also measured
CC1(C)CC(=O)C2=C(C1)NC(=O)NC2c1ccc2c(c1)OCO2 (racemic) | 111 | 108 | 97.6 | 122 | 109 | 104 | 117 | 109 | 103 | 109 | 98.8 | 106 | 100 | 104 | 100 | 107 | 104 | 124 | 109 | 118 | growth at 10 µM [21]: 105%; growth at 10 µM [22]: 106%; growth at 10 µM [23]: 84.6%; growth at 10 µM [24]: 109%
CC(=O)C1=C(C)Nc2nc3ccccc3n2C1c1ccc2c(c1)OCO2 (racemic) | 94.8 | 82.9 | 98.4 | 94.7 | 103 | 106 | 112 | 111 | 98.2 | 104 | 105 | 99.7 | 105 | 130 | 102 | 94.4 | 98.6 | 112 | 110 | 108 | growth at 10 µM [21]: 101%; growth at 10 µM [22]: 104%; growth at 10 µM [23]: 89.3%; growth at 10 µM [24]: 102%
